High-throughput results as filed in PubChem.
This is a sample that favours compounds with a hit; in the whole collection about 3.8% have one here.
ANO1 activ: mouse TMEM16A channel activation, primary screen; HEK293 TMEM16A/YFP-H148Q/I152L, iodide quench fluorescence; active compounds read low; B-score at 10 µM; 0.3% of 340,000 active; AID 623877;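 active = fluorescence-ratio B-score plate-corrected deviation score at least 3 library SD below zero, with starting fluorescence score within 5 deviations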;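 also: channel opened by trigger with iodide after compound preincubation; score built on the fluorescence ratio of max minus min over baseline; more negative score means more quench and so TMEM16A activation or potentiation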
Beta apoptosis: beta cell apoptosis inhibition | INS-1E cytokine-induced death, ATP luminescence, 48 h; percent of positive-control rescue, neutral wells zero | protection from apoptosis, % (test concentration not listed) | 0.8% of 300,000 active | AID 435005;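 active = Every replicate reaches about 75%, or at least half do and their mean reaches it too, limit read from the data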;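 also: 0% = cytokine-treated negative control wells and 100% = positive control rescue; higher means more ATP so stronger rescue from cytokine killing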
CSC inhib: cancer stem cell inhibition; cancer stem cell-like cells viability, luminescence; inhibition, % at 7.5 µM; 1.1% of 300,000 active; in the data active = inhibition above about 75%; tested in HMLE shEcad cells
MC4R barr agon: human MC4R agonism via beta-arrestin | P32245 | U2OS MC4R beta-arrestin complementation, luminescence; percent of melanotan II response, DMSO zero | activation, % at 8.9 µM | 0.98% of 360,000 active | AID 540308;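 active = activation above a per-plate cutoff, the mean activation of sample wells on that plate plus 3 SD, cut at about 8% in these data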
Target sequence (P32245 whole entry, looked up): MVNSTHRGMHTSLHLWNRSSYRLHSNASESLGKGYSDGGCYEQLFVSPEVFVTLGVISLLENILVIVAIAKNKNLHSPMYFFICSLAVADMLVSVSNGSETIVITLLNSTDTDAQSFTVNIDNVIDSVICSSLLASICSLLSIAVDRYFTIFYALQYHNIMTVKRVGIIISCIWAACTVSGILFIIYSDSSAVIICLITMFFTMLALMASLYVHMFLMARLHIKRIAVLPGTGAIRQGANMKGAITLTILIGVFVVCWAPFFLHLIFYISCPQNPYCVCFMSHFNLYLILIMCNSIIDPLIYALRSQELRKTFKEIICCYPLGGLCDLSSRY
TMEM16A inh: inhibitors of mouse TMEM16A calcium-activated chloride channel. HEK293 TMEM16A/YFP iodide influx fluorescence, ionomycin. 1.2% of 310,000 active. Q8BHY3. normalized B-score (activity score, 25-100; higher = stronger inhibition) at 10 µM;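 active = ratio plate-corrected score three or more library SD toward inhibition, starting fluorescence score within five deviations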;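 also: score derived from kinetic fluorescence span divided by baseline fluorescence per well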
MC4R antag cAMP: blocks human MC4R cAMP signaling. MC4R-expressing cells, MTII-stimulated cAMP, LANCE TR-FRET. 0.48% of 360,000 active. inhibition, % at 6.5 µM. P32245;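 active = inhibition above its plate's cutoff, the mean of tested wells on that plate plus 3 SD, cut at about 29% in these data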;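 also: 0% = Melanotan II alone and 100% = Melanotan II plus saturating MCL0020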
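System: U2OS cells stably expressing human melanocortin 4 receptor (MC4R). Reagent: Melanotan II challenge after compound preincubation. Doses: 6.5 µM. Times: 30-min compound, 1-h challenge, 1-h detection, room temperature. Measured by: TR-FRET with Eu-cAMP and labeled anti-cAMP, 671 nm. Replicates: singlicate.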
TMEM16A reconf: reconfirmed blocker of mouse TMEM16A calcium-activated chloride channel; shares compounds with TMEM16A inh; HEK293 TMEM16A/YFP-H148Q, iodide quench fluorescence; ionomycin added to raise cell calcium; inhibition, % at 10 µM; 39% of 2,300 active; AID 652189;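 active = mean duplicate percent inhibition, scaled so buffer wells are 0 and the reference blocker 100, over three buffer SD above buffer mean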
TMEM16A Ca cntr: alters calcium mobilization in TMEM16A HEK293 cells, counter-screen; 2% of 2,300 active; calcium response (% of ionomycin), % at 10 µM; shares compounds with TMEM16A inh; TMEM16A/YFP HEK293, Fluo4 calcium mobilization;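 active = duplicate-averaged calcium signal over 20% of the ionomycin maximum, relative to buffer baseline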;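 also: each well's signal is peak minus trough fluorescence divided by its pre-addition baseline; 0% = buffer wells and 100% = ionomycin wells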
Parental YFP cnt: counter-screen for TMEM16A inhibitors: effect in parental YFP-HEK293 cells | shares compounds with TMEM16A inh | iodide YFP quench, ionomycin | YFP ratio F(max-min)/F0 at 10 µM | 2,300 tested, under 10 active | AID 652233;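 active = yellow fluorescent protein signal ratio exceeding the buffer control mean by over 5 SD of those controls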;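 also: ratio is mean of duplicate wells from kinetic YFP trace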
ClC-1 inh: selectivity of TMEM16A inhibitors: inhibition of rat ClC-1 chloride channel; 2,300 tested, under 10 active; shares compounds with TMEM16A inh; ratio percent, % at 10 µM; CHO ClC-1-YFP, iodide influx fluorescence quench; iodide control reads 0, buffer control 100;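 active = duplicate-mean ratio percent above the mean of iodide-only control wells, which defines zero, plus 5 of their SD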;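 also: higher percent means stronger block of ClC-1 iodide influx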
* marks the source's active call; other numbers are inactive results; i = inactive; · = not tested or not shown.

SMILES | ANO1 activ | Beta apoptosis | CSC inhib | MC4R barr agon | TMEM16A inh | MC4R antag cAMP | TMEM16A reconf | TMEM16A Ca cntr | Parental YFP cnt | ClC-1 inh
Cc1ccc(S(=O)(=O)N2[C@@H](c3ccc(Br)cc3)C(C(=O)O)=CC[C@H]2c2cccc(Cl)c2)cc1 | · | -4 | · | 0 | · | 2 | · | · | · | ·
COc1ccccc1C1(O)CCN(CC(=O)Nc2nc(-c3ccccc3)cs2)CC1 | i | -9 | 0 | -1 | 100* | 14 | 23%* | i | -0.73 | -2
COc1ccccc1CNC(=O)CCNS(=O)(=O)c1ccc2[nH]c(=O)oc2c1 | i | -5 | -18 | -2 | i | -2 | · | · | · | ·
CSc1cccc(NC(=O)/C=C/c2ccc(Cl)cc2)c1 | i | -8 | 23 | 0 | 100* | 5 | 62%* | i | -1 | -8
COc1ccc(C2CC(=O)c3cnc(N4CCN(Cc5ccccc5)CC4)nc3C2)cc1 (centres undefined) | i | 5 | 16 | 1 | 25* | -1 | i | i | -1.1 | -5
O=C(/C=C/c1ccccc1)NC(=S)Nc1ccc(N2CCOCC2)c(Cl)c1 | i | -3 | · | 4 | i | 3 | · | · | · | ·
O=C(Nc1cccnc1)c1ccc(Cl)c(S(=O)(=O)N2CCc3ccccc32)c1 | i | -9 | 12 | -2 | 100* | -1 | 18%* | i | -0.96 | -5
CN1CCN(C(=O)/C(=C/c2ccccc2)c2ccccc2)CC1 | i | -3 | 0 | -2 | 25* | 0 | i | i | -0.95 | -2
O=C(CSc1nnc(-c2n[nH]c3ccccc23)n1-c1ccccc1)Nc1cccc(Cl)c1 | i | 4 | 6 | 8 | i | 10 | · | · | · | ·
CC(=O)c1c(C)[nH]c(C(=O)OCc2csc(CC(=O)Nc3ccccc3C)n2)c1C | i | -5 | 5 | 0 | · | 1 | · | · | · | ·
CCCS(=O)(=O)NC(=O)C1(C)CCN(C(=O)c2cccc(OC(F)(F)F)c2)C1 (centres undefined) | · | · | · | 1 | · | 16 | · | · | · | ·
CCN(CC)c1ccc(Nc2nc(N3CCOCC3)c3ccccc3n2)cc1 | i | 69 | 29 | -3 | 100* | -3 | i | i | -1.2 | -18
COc1ccc(N2CCN(C(=O)CCC(=O)N3CC(C)Oc4ccccc43)CC2)cc1 (centres undefined) | i | 4 | -9 | 0 | i | 7 | · | · | · | ·
COc1cc(/C=N/NC(=O)c2ccccc2O)ccc1OCC(=O)Nc1ccccc1 | i | 5 | -6 | 1 | i | 0 | · | · | · | ·
CN1C(=O)C2(OCC(COc3ccc(Cl)cc3)O2)c2ccccc21 (centres undefined) | i | -4 | 3 | 1 | 100* | -5 | 18%* | i | -1 | -8
COc1ccccc1Cn1c(=S)[nH]c2ccc(Br)cc2c1=O | i | · | · | 1 | i | 6 | · | · | · | ·
O=C(CSc1ccc(Cl)cc1Cl)N1CCC(c2nc3ccccc3s2)CC1 | i | 4 | 13 | -2 | 100* | 3 | i | i | -0.98 | -6
O=C(CCc1nc2ccccc2[nH]1)Nc1ccc(F)cc1 | i | 9 | 7 | -2 | 25* | 23 | i | i | -1.1 | -4
O=C1c2cccc3c(N4CCCCC4)ccc(c23)C(=O)N1CCO | i | -6 | -2 | -1 | i | -30 | i | i | -1.1 | -50
O=C(Nc1ccc(F)cc1F)c1cc(-c2ccco2)on1 | i | -5 | 15 | 2 | 100* | -7 | i | i | -1.2 | -6
CC(=O)COC(=O)CCc1nc2ccccc2[nH]c1=O | i | 9 | -8 | 0 | i | -4 | · | · | · | ·
O=C(O)CSC1CC(=O)N(c2ccc(Cl)cc2)C1=O (centres undefined) | i | -8 | -12 | 2 | i | -4 | · | · | · | ·
O=C(O)CN1C(=O)/C(=C\c2ccccc2OCc2ccccc2)SC1=S | · | · | · | 1 | · | 3 | · | · | · | ·
CCCCN(CCCC)c1nc(OC)nc(-n2nnc(C(C)=O)c2C)n1 | i | 12 | -9 | 0 | 25* | 19 | 17%* | i | -1.1 | -12
CC(=O)c1c(C)[nH]c(C(=O)CSc2nc3ccc(C)cc3[nH]2)c1C | i | -15 | · | -1 | i | -1 | i | i | -0.82 | -1
SMILES | ANO1 activ | Beta apoptosis | CSC inhib | MC4R barr agon | TMEM16A inh | MC4R antag cAMP | TMEM16A reconf | TMEM16A Ca cntr | Parental YFP cnt | ClC-1 inh
O=C(COC(=O)CSc1ccc(F)cc1)NC1CCCCCC1 | i | -6 | · | -1 | · | 6 | · | · | · | ·
COc1cc(Cl)c(NS(=O)(=O)c2ccc(-c3ccc(=O)[nH]n3)o2)c(OC)c1 | i | -2 | -9 | -2 | i | 2 | · | · | · | ·
NC1(C(=O)O)CSSC1 | i | · | · | 0 | · | -3 | · | · | · | ·
O=S(=O)(c1ccc(Cl)c(S(=O)(=O)N2CCCC2)c1)N1CCCC1 | i | -1 | -6 | 2 | i | 19 | · | · | · | ·
Cc1nc(-c2cccc(NC(=O)COc3ccc(Cl)cc3)c2)cs1 | i | -6 | 9 | -2 | 25* | -3 | i | i | -1.1 | -5
O=C(CCCN1C(=O)NC2(CCCC2)C1=O)Nc1ccc(F)cc1 | i | -7 | · | 0 | · | 6 | · | · | · | ·
Cc1c(N=C/C=C/c2ccccc2)c(=O)n(-c2ccccc2)n1C | i | -3 | -3 | 1 | 25* | -1 | i | i | -0.97 | -8
O=C(Nc1cccc(Br)c1)c1cc2ccccc2o1 | i | -8 | 19 | 3 | 25* | -5 | i | i | -0.9 | -9
COC(=O)C1=CN(CC2CCCO2)C=C(C(=O)OC)C1c1ccsc1 (centres undefined) | i | 3 | -9 | 0 | 100* | 20 | i | i | -1.1 | -15
CCN1CCc2c(sc(N)c2C(N)=O)C1 | i | -2 | -8 | 2 | i | -1 | 27%* | i | -1.1 | -4
CCCCC1(C)OC(=O)C(=Cc2ccc(N(C)C)cc2)C(=O)O1 (centres undefined) | i | -2 | 1 | 1 | i | -2 | 22%* | i | -0.88 | -12
COC(C[C@@H]1O[C@H]1[C@H](O)[C@@H](C)OCc1ccccc1)OC | · | -8 | -20 | · | i | · | · | · | · | ·
